Reference: ChEMBL document CHEMBL4350961, “Discovery of Pyrrolo[3,2- d]pyrimidin-4-one Derivatives as a New Class of Potent and Cell-Active Inhibitors of P300/CBP-Associated Factor Bromodomain” (J Med Chem, 2019)
The source made the active and inactive calls. The rule behind the calls is not given here.

Tests used:
[1] = Unbound fraction in Sprague-Dawley rat plasma at 1 uM measured after 16 hrs by equilibrium dialysis-based LC-MS/MS analysis; assay type: ADME, cell-free
[2] = target: Bone morphogenetic protein receptor type-1B (Homo sapiens) (UniProt O00238); assay: Inhibition of recombinant human ALK6 (148 to end residues) at 10 uM using casein as substrate measured after 40 mins in presence of [gamma33P]ATP by scintillation counting method
[3] = target: NUAK family SNF1-like kinase 1 (Homo sapiens) (UniProt O60285); assay: Inhibition of recombinant human ARK5 (2 to end residues) at 10 uM using KKKVSRSGLYRSPSMPENLNRPR as substrate measured after 40 mins in presence of [gamma33P]ATP by scintillation counting method
[4] = target: Calcium/calmodulin-dependent protein kinase type 1B (Homo sapiens) (UniProt Q6P2M8); assay: Inhibition of recombinant full-length human CaMK1beta at 10 uM using calmodulin as substrate measured after 40 mins in presence of [gamma33P]ATP by scintillation counting method
[5] = target: Casein kinase I isoform gamma-1 (Homo sapiens) (UniProt Q9HCP0); assay: Inhibition of recombinant human CK1gamma1 (25 to 355 residues) at 10 uM using KRRRALS(p)VASLPGL as substrate measured after 40 mins in presence of [gamma33P]ATP by scintillation counting method
[6] = target: Dual specificity protein kinase CLK1 (Homo sapiens) (UniProt P49759); assay: Inhibition of recombinant human CLK1 (130 to end residues) at 10 uM using ERMRPRKRQGSVRRRV as substrate measured after 40 mins in presence of [gamma33P]ATP by scintillation counting method
[7] = tested on: Eukaryotic elongation factor 2 kinase (Homo sapiens), O00418 [H23R]; assay: Inhibition of recombinant human EEF2K H23R mutant (2 to end residues) at 10 uM using RKKFGESEKTKTKEFL as substrate measured after 40 mins in presence of [gamma33P]ATP by scintillation counting method
[8] = target: Ephrin type-A receptor 4 (Homo sapiens) (UniProt P54764); assay: Inhibition of recombinant human EphA4 (601 to 892 residues) at 10 uM using poly(Glu, Tyr) 4:1 as substrate measured after 40 mins in presence of [gamma33P]ATP by scintillation counting method
[9] = target: Fibroblast growth factor receptor 1 (Homo sapiens) (UniProt P11362); assay: Inhibition of recombinant human FGFR1 (456 to 765 residues) at 10 uM using KKKSPGEYVNIEFG as substrate measured after 40 mins in presence of [gamma33P]ATP by scintillation counting method
[10] = target: Fibroblast growth factor receptor 2 (Homo sapiens) (UniProt P21802); assay: Inhibition of recombinant human FGFR2 (456 to 770 residues) at 10 uM using poly(Glu, Tyr) 4:1 as substrate measured after 40 mins in presence of [gamma33P]ATP by scintillation counting method
[11] = tested on: eIF-2-alpha kinase GCN2 (Homo sapiens), Q9P2K8 [E556G]; assay: Inhibition of recombinant full-length human GCN2 E556G mutant at 10 uM using RSRSRSRSRSRSRSR as substrate measured after 40 mins in presence of [gamma33P]ATP by scintillation counting method
[12] = target: Tyrosine-protein kinase HCK (Homo sapiens) (UniProt P08631); assay: Inhibition of recombinant human activated HCK (230 to 497 residues) at 10 uM using GGMEDIYFEFMGGKKK as substrate measured after 40 mins in presence of [gamma33P]ATP by scintillation counting method
[13] = target: Inhibitor of nuclear factor kappa-B kinase subunit alpha (Homo sapiens) (UniProt O15111); assay: Inhibition of recombinant full-length human IKKalpha (959 to end residues) at 10 uM using peptide substrate measured after 40 mins in presence of [gamma33P]ATP by scintillation counting method
[14] = target: Insulin receptor-related protein (Homo sapiens) (UniProt P14616); assay: Inhibition of recombinant human IRR (943 to 1266 residues) at 10 uM using myelin basic protein as substrate measured after 40 mins in presence of [gamma33P]ATP by scintillation counting method
[15] = target: Mitogen-activated protein kinase 1 (Homo sapiens) (UniProt P28482); assay: Inhibition of human MAPK2 at 10 uM
In short: (§1)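 Kinase panel of 422 kinases screened by Eurofins KinaseProfiler at a single test-compound concentration of 10 µM.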

[16] = target: Dual specificity mitogen-activated protein kinase kinase 1 (Homo sapiens) (UniProt Q02750); assay: Inhibition of recombinant full-length human MEK1 at 10 uM using unactive MAPK2 as substrate measured after 40 mins in presence of [gamma33P]ATP by scintillation counting method
[17] = target: Mitogen-activated protein kinase kinase kinase 9 (Homo sapiens) (UniProt P80192); assay: Inhibition of recombinant human MLK1 (134 to 414 residues) at 10 uM using casein as substrate measured after 40 mins in presence of [gamma33P]ATP by scintillation counting method
[18] = target: MAP kinase-interacting serine/threonine-protein kinase 2 (Homo sapiens) (UniProt Q9HBH9); assay: Inhibition of recombinant full-length human Mnk2 at 10 uM using myelin basic protein as substrate measured after 40 mins in presence of [gamma33P]ATP by scintillation counting method
[19] = target: FKBP12A/mTOR (Homo sapiens) (UniProt P62942+P42345); assay: Inhibition of recombinant full-length human mTOR/FKBP12 at 10 uM measured after 40 mins in presence of [gamma33P]ATP by scintillation counting method; assay type: protein-complex assay
[20] = target: Mitogen-activated protein kinase 14 (Homo sapiens) (UniProt Q16539); assay: Inhibition of recombinant full-length human SAPK2a at 10 uM using myelin basic protein as substrate measured after 40 mins in presence of [gamma33P]ATP by scintillation counting method
[21] = target: Tyrosine-protein kinase Srms (Homo sapiens) (UniProt Q9H3Y6); assay: Inhibition of human SRMS at 10 uM by radiometric method; in short: as §1
[22] = tested on: Angiopoietin-1 receptor (Homo sapiens), Q02763 [Q939H,Q940H,R849W]; assay: Inhibition of human Tie2 Q939H/Q940H/R849W mutant (771 to end residues) using EFPIYDFLPAKKK as substrate measured after 40 mins in presence of [gamma33P]ATP by scintillation counting method
[23] = target: Testis-specific serine/threonine-protein kinase 3 (Homo sapiens) (UniProt Q96PN8); assay: Inhibition of recombinant full-length human TSSK3 at 10 uM using AMARAASAAALARRR as substrate measured after 40 mins in presence of [gamma33P]ATP by scintillation counting method
[24] = target: Serine/threonine-protein kinase WNK1 (Homo sapiens) (UniProt Q9H4A3); assay: Inhibition of human WNK1 (1 to 491 residues) using myelin basic protein as substrate measured after 120 mins in presence of [gamma33P]ATP by scintillation counting method
[25] = target: Serine/threonine-protein kinase WNK4 (Homo sapiens) (UniProt Q96J92); assay: Inhibition of human WNK4 using myelin basic protein as substrate measured after 120 mins in presence of [gamma33P]ATP by scintillation counting method
Chain of Serine/threonine-protein kinase WNK4 (Homo sapiens) (Q96J92 whole entry): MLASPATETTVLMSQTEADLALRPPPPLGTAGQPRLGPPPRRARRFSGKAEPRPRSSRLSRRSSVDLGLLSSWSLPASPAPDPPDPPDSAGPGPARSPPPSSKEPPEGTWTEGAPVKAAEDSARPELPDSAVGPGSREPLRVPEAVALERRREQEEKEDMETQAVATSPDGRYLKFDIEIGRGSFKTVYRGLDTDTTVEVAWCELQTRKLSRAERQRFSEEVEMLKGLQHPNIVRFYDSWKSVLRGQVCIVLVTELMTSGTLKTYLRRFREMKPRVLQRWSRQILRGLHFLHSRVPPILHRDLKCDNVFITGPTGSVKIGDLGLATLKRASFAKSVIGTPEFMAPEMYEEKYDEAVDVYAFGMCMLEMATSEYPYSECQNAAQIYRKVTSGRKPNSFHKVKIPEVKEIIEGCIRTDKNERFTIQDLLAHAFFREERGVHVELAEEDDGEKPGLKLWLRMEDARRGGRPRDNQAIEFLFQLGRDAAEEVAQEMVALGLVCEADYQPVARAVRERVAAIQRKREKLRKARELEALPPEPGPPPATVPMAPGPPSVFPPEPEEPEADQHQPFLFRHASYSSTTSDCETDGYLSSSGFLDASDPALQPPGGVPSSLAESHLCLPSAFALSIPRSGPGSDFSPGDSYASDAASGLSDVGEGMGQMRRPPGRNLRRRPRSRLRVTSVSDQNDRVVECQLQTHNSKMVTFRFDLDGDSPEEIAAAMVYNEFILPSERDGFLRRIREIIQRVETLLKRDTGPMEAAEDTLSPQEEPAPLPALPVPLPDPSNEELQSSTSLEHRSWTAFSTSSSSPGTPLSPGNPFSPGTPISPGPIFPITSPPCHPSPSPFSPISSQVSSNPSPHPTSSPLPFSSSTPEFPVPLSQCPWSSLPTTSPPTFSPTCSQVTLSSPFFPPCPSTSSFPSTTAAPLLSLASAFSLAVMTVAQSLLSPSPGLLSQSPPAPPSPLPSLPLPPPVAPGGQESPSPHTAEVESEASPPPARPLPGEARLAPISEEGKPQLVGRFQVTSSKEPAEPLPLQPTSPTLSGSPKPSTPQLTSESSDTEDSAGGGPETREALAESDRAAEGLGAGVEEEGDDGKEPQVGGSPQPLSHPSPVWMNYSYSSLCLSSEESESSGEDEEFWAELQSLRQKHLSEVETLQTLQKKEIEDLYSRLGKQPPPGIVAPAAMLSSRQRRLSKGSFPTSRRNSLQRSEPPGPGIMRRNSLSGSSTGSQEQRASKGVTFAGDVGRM

Chain of Fibroblast growth factor receptor 1 (Homo sapiens) (P11362 22-822 limits assumed): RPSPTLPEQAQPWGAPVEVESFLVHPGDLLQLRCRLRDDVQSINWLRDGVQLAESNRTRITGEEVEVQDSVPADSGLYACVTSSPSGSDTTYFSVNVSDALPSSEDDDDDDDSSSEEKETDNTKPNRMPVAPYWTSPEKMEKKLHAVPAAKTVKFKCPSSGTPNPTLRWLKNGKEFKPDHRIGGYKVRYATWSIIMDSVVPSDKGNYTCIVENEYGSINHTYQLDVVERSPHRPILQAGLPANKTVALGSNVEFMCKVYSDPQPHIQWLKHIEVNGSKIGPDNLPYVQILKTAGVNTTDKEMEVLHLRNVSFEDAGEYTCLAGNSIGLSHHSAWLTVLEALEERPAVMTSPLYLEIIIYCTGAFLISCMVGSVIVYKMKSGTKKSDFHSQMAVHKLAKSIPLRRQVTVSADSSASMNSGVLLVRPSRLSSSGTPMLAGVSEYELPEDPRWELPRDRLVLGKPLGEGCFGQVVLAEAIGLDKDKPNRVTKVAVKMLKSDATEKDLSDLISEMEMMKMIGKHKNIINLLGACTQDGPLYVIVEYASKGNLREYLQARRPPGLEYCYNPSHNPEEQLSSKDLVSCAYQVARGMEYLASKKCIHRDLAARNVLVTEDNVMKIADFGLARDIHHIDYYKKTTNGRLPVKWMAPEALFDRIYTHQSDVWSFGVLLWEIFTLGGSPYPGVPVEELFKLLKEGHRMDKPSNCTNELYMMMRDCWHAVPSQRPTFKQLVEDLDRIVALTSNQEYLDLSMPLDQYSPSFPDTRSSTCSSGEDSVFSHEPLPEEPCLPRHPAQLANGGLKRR
Chain of Dual specificity protein kinase CLK1 (Homo sapiens) (P49759 whole entry, looked up): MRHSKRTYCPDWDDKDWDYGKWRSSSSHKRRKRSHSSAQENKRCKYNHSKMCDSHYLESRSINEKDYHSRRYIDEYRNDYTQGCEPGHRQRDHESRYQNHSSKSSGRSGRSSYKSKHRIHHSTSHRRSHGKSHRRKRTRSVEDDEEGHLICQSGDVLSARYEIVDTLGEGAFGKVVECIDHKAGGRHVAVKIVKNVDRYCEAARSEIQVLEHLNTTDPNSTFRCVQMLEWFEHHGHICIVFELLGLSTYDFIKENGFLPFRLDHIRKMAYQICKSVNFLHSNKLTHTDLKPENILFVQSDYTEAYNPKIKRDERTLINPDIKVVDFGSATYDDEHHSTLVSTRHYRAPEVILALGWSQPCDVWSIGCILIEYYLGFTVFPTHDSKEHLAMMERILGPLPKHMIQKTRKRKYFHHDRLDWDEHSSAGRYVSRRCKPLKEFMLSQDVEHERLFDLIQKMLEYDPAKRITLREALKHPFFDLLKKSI
Chain of Ephrin type-A receptor 4 (Homo sapiens) (P54764 whole entry, the tested form may be a part): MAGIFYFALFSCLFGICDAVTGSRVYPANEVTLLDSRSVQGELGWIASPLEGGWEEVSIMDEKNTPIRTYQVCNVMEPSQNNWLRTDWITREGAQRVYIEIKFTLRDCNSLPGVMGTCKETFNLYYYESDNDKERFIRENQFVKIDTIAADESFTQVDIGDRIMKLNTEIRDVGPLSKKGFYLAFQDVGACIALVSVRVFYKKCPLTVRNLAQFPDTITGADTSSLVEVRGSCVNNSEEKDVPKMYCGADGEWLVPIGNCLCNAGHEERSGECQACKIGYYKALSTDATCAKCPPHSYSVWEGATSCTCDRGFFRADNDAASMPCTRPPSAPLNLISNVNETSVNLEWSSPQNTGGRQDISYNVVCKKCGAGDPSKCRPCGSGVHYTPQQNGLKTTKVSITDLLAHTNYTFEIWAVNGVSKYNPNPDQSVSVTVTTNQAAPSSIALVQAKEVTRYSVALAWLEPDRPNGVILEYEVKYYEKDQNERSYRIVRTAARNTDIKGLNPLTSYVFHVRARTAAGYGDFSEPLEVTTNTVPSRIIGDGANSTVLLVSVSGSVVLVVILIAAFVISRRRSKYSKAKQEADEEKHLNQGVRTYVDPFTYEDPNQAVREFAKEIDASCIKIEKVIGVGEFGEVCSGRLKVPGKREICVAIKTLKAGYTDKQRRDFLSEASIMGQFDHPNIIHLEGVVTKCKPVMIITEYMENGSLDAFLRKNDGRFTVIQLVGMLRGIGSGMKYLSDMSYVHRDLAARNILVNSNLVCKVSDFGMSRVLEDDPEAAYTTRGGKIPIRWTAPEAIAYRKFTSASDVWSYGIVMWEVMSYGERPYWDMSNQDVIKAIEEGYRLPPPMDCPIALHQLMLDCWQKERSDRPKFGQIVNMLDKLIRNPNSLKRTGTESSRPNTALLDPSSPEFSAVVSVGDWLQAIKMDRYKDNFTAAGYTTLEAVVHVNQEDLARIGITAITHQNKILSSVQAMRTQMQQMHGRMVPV
Chain of Fibroblast growth factor receptor 2 (Homo sapiens) (P21802 22-821 limits assumed): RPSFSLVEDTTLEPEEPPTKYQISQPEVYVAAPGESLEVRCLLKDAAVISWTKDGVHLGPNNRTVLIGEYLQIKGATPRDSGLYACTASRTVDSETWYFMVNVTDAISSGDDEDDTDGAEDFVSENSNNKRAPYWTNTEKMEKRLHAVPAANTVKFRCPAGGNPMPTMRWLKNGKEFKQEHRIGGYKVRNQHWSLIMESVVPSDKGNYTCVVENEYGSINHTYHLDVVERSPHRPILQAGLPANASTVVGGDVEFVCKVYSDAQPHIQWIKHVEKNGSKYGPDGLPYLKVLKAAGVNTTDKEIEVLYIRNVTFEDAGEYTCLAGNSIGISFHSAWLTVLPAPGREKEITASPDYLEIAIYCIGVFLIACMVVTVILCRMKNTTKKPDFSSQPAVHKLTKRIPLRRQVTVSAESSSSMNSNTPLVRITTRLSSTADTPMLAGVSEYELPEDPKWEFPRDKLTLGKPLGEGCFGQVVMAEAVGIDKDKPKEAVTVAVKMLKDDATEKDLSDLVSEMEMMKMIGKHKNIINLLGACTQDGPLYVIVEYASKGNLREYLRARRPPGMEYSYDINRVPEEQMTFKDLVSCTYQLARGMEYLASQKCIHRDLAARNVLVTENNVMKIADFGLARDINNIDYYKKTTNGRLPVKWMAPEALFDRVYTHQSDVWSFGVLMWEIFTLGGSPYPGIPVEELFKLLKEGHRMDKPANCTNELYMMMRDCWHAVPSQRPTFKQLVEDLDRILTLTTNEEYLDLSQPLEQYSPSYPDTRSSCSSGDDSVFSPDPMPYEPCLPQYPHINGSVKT
Chain of MAP kinase-interacting serine/threonine-protein kinase 2 (Homo sapiens) (Q9HBH9 whole entry, looked up): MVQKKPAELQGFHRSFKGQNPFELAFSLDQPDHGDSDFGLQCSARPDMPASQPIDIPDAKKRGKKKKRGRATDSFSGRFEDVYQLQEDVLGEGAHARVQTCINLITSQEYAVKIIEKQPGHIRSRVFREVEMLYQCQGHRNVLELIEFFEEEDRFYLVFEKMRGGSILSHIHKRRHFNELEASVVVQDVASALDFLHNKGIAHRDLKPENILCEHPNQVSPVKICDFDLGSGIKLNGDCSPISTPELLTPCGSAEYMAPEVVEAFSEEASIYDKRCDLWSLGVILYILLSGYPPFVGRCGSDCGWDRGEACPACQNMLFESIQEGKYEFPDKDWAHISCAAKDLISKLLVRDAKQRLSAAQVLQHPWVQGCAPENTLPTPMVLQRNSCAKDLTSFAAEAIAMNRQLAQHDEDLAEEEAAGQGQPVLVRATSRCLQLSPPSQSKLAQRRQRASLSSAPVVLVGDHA
Chain of Testis-specific serine/threonine-protein kinase 3 (Homo sapiens) (Q96PN8 whole entry, the tested form may be a part): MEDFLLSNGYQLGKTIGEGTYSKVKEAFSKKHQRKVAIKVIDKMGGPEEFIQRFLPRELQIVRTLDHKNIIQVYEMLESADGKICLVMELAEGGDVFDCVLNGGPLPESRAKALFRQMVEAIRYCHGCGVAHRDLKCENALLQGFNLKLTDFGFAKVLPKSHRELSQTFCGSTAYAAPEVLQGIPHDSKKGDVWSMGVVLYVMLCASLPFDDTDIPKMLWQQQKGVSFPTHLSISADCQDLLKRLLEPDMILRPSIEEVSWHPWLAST

CN1C[C@H](Nc2nc3cc[nH]c3c(=O)n2C)C[C@H](c2ccc3c(c2)OCCO3)C1
fraction unbound at 16 h, 1 µM [1]: 0.058 | inhibition [2]: inactive | inhibition [3]: inactive | inhibition [4]: inactive | inhibition [5]: inactive | inhibition [6]: inactive | inhibition [7]: inactive | inhibition [8]: inactive | inhibition [9]: inactive | inhibition [10]: inactive | inhibition [11]: inactive | inhibition [12]: inactive | inhibition [13]: inactive | inhibition [14]: inactive | inhibition [15]: inactive | inhibition [16]: inactive | inhibition [17]: inactive | inhibition [18]: inactive | inhibition [19]: inactive | inhibition [20]: inactive | inhibition [21]: inactive | inhibition [22]: inactive | inhibition [23]: inactive | inhibition [24]: inactive | inhibition [25]: inactive
